Assay results reported in ChEMBL document CHEMBL4000184, “Synthesis of Novel c(AmpRGD)-Sunitinib Dual Conjugates as Molecular Tools Targeting the αvβ3 Integrin/VEGFR2 Couple and Impairing Tumor-Associated Angiogenesis” (J Med Chem, 2017).
Active and inactive are the calls of the source. No cut-off for these calls is given here.

Experiments:
[1] = Inhibition of VEGF-A-induced cell proliferation in human EPC at 1 uM measured after 24 hrs by trypan blue exclusion assay relative to control; type: functional
In short: (§1)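 Human cord-blood EPCs seeded at 6,000 cells/well on gelatin, adhered 4 h in complete medium. Then placed in serum-free medium with VEGF-A 20 ng/mL and compound at 1 μM, re-added every 24 h. Cell number and viability measured by trypan blue exclusion at 24, 48 and 72 h. Triplicate, repeated at least three times.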

[2] = Antiangiogenic activity in human EPC assessed as inhibition of VEGF-A induced tubule formation at 10 nM measured after 6 hrs by matrigel based phase contrast microscopic analysis relative to control; type: functional
In short: (§2)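 EPCs grown 24 h in EGM-2, trypsinized, resuspended in serum/growth-factor-free EGM-2 with VEGF-A 20 ng/mL plus compound (0.01, 0.1, 1.0 μM) and seeded on growth-factor-reduced Matrigel at 7×10^4 cells/well. Incubated 6 h at 37 °C, photographed by phase contrast. Loops counted in four random fields per well, given as % reduction vs untreated cells. Triplicate.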

[3] = molecular target: T1, Integrin alpha-V/beta-3 (Homo sapiens, UniProt P05106+P06756); details: 1 to 10000 nM
[4] = molecular target: T1, Integrin alpha-V/beta-3; test: Drug uptake in human EPC assessed as alphavbeta3-mediated drug uptake by measuring intracellular content per mg protein at 1 uM measured after 8 hr by HPLC-ESI-MS/MS analysis; type: ADME, cell-based
In short: (§3)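 Confluent EPCs in serum- and growth-factor-free medium received compound at 1 μM final for 1 h at 37 °C. Cells washed with PBS, then extracted immediately or 8 h later with ethanol at 4 °C. Extract measured by HPLC-ESI-MS/MS; protein by Bradford. Reported as nmol/mg protein; uptake rate as pmol/min/mg protein over the first hour. Triplicate.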
Target sequence in this assay (P05106 27-788 limits assumed): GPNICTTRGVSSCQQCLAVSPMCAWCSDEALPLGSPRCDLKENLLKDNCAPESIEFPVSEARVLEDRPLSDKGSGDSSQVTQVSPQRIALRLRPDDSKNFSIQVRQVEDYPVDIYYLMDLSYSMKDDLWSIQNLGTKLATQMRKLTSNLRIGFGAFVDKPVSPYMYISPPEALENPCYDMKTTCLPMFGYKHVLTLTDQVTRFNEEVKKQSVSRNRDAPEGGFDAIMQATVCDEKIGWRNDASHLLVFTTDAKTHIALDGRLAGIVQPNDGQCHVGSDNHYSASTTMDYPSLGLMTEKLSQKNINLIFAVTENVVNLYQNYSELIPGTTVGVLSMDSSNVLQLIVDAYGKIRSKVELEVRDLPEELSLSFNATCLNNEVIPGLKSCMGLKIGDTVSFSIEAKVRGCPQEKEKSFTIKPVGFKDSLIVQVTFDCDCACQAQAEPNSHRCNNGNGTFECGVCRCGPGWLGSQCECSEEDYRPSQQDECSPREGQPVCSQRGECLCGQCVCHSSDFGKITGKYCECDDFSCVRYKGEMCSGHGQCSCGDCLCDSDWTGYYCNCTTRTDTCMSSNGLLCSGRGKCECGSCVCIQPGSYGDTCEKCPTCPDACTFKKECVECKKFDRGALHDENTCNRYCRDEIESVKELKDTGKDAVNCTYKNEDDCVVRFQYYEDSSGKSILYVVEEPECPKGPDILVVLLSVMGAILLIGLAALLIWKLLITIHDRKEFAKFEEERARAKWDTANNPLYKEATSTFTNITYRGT
Target sequence in this assay (P06756 31-889 limits assumed): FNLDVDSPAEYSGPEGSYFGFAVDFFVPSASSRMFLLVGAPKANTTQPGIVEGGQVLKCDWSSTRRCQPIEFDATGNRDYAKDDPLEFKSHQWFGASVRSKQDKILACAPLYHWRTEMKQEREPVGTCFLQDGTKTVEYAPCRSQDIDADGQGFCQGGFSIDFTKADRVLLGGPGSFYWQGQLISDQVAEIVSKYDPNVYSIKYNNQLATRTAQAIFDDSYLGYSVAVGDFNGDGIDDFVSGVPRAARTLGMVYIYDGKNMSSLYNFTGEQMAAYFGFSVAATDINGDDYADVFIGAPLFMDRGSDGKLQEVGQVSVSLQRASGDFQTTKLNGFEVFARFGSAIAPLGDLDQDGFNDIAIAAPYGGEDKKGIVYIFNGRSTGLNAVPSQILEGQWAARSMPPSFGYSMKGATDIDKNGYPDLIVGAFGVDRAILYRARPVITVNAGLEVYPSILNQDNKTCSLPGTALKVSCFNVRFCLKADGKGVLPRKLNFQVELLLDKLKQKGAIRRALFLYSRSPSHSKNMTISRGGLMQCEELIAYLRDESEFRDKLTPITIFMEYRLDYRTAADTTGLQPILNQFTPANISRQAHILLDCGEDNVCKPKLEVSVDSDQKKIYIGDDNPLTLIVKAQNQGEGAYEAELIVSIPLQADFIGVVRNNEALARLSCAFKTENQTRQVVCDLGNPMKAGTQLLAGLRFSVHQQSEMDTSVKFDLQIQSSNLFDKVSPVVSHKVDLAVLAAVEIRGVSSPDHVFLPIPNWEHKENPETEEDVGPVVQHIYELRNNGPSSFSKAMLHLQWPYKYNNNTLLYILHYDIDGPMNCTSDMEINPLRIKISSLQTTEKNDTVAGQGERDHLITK
Target sequence in this assay (P06756 891-1048 limits assumed): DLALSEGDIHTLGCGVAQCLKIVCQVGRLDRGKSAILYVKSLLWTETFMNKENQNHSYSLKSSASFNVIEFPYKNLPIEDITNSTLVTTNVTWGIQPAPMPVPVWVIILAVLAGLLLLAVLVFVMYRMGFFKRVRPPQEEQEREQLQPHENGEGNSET

[5] = Stability in human plasma assessed as compound remaining at 1 uM measured up to 8 hrs by HPLC-UV-Vis analysis; type: ADME, cell-free; details: read-out: Stability
In short: (§4)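 Rat or human plasma diluted to 80% v/v with 100 mM PBS pH 7.4; compound at 1 μM final, 37 °C, protected from light. Aliquots sampled over time up to 8 h, quenched with two volumes MeCN, centrifuged, and analyzed by HPLC-UV-Vis for % compound remaining.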

[6] = system: EPC; test: Inhibition of VEGF-A-induced cell proliferation in human EPC at 1 uM measured after 48 hrs by trypan blue exclusion assay; type: functional, cell-based; in short: as §1
[7] = Cytotoxicity against human EPC assessed as cell viability at 1 uM measured after 24 to 72 hrs by trypan blue exclusion assay; type: cell-based; in short: as §1
[8] = system: Mus musculus; test: In vivo antiangiogenic activity in EHS derived matrigel plug implanted FVB mouse assessed as inhibition of VEGF-A-induced angiogenesis at 10 mg/kg, by microscopic method
[9] = Stability in rat plasma assessed as compound remaining at 1 uM measured up to 8 hrs by HPLC-UV-Vis analysis; type: ADME, cell-free; details: read-out: Stability; in short: as §4
[10] = n-Octanol-buffer distribution coefficient, log D of the compound at pH 7.4 incubated for 4 hrs by HPLC-UV-vis based shake flask method; type: physicochemical
In short: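 Shake-flask partition between n-octanol and 50 mM MOPS pH 7.4 (ionic strength 0.15 M, KCl) at 25 ± 3 °C. Phases pre-saturated and equilibrated 4 h in the dark; each phase analyzed by HPLC-UV-Vis. Mean of at least three runs with different volume ratios.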

[11] = system: EPC; test: Inhibition of VEGF-A-induced cell proliferation in human EPC at 1 uM measured after 72 hrs by trypan blue exclusion assay; type: functional, cell-based; in short: as §1
[12] = molecular target: T1, Integrin alpha-V/beta-3; test: Drug internalization in human EPC assessed as alphavbeta3-mediated drug uptake by measuring intracellular content per mg protein at 1 uM measured after 1 hr by HPLC-ESI-MS/MS analysis; type: ADME, cell-based; in short: as §3
Target sequence in this assay (P05106 27-788 limits assumed): as the sequence (P05106 27-788 limits assumed) above
Target sequence in this assay (P06756 31-889 limits assumed): as the sequence (P06756 31-889 limits assumed) above
Target sequence in this assay (P06756 891-1048 limits assumed): as the sequence (P06756 891-1048 limits assumed) above

[13] = molecular target: T1, Integrin alpha-V/beta-3; test: Drug internalization in human EPC assessed as alphavbeta3-mediated drug uptake at 1 uM measured after 1 hr by HPLC-ESI-MS/MS analysis; type: ADME; in short: as §3
Target sequence in this assay (P05106 27-788 limits assumed): as the sequence (P05106 27-788 limits assumed) above
Target sequence in this assay (P06756 31-889 limits assumed): as the sequence (P06756 31-889 limits assumed) above
Target sequence in this assay (P06756 891-1048 limits assumed): as the sequence (P06756 891-1048 limits assumed) above

[14] = molecular target: T1, Integrin alpha-V/beta-3; test: Drug internalization in human EPC assessed as alphavbeta3-mediated drug uptake per mg protein at 1 uM measured after 1 hr by HPLC-ESI-MS/MS analysis; type: ADME; in short: as §3
Target sequence in this assay (P05106 27-788 limits assumed): as the sequence (P05106 27-788 limits assumed) above
Target sequence in this assay (P06756 31-889 limits assumed): as the sequence (P06756 31-889 limits assumed) above
Target sequence in this assay (P06756 891-1048 limits assumed): as the sequence (P06756 891-1048 limits assumed) above

[15] = molecular target: T2, Integrin alpha-5/beta-1 (Homo sapiens, UniProt P05556+P08648); test: Displacement of biotinylated fibronectin from recombinant human integrin alpha5beta1 dark incubated for 3 hrs by solid-phase receptor binding assay; type: protein-complex assay
In short: (§5)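 Recombinant human αvβ3 or α5β1 coated at 0.5 μg/mL overnight at 4 °C in Tris-HCl pH 7.4 buffer with Mn2+, Ca2+, Mg2+, then blocked with 1% BSA. Streptavidin-peroxidase read-out at 415 nm. Triplicate wells, nonlinear regression, run in duplicate.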

[16] = Drug uptake in human EPC at 1 uM measured after 1 hr in presence of alphaVbeta3 integrin ligand c(AmpRGD) amine by HPLC-ESI-MS/MS analysis; type: ADME, cell-based
In short: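 EPCs detached with Accutase, resuspended in serum-free medium, and given compound at 1 μM with or without c(AmpRGD) amine at 100 μM. Incubated at 37 °C, 10% CO2, then washed by centrifugation. Pellets extracted with ethanol at 4 °C for 10 min; content measured by HPLC-ESI-MS/MS.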

[17] = molecular target: T3, Vascular endothelial growth factor receptor 2 (Homo sapiens, UniProt P35968); details: at 1 µM
[18] = molecular target: T1, Integrin alpha-V/beta-3; test: Displacement of biotinylated vitronectin from recombinant human integrin alphaVbeta3 dark incubated for 3 hrs by solid-phase receptor binding assay; type: protein-complex assay; in short: as §5
Target sequence in this assay (P05106 27-788 limits assumed): as the sequence (P05106 27-788 limits assumed) above
Target sequence in this assay (P06756 31-889 limits assumed): as the sequence (P06756 31-889 limits assumed) above
Target sequence in this assay (P06756 891-1048 limits assumed): as the sequence (P06756 891-1048 limits assumed) above

[19] = molecular target: T1, Integrin alpha-V/beta-3; test: Inhibition of vitronectin binding to alphaVbeta3 in human EPC in presence of MnCl2 measured after 30 mins by crystal violet staining based cell adhesion assay
In short: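 Plates coated overnight with vitronectin at 4 °C and blocked with PBS/1% BSA. EPCs in serum-free medium preincubated with compound (1–10000 nM) for 30 min at 37 °C with 2.0 mmol/L MnCl2. Plated at 5-6×10^4 cells/well for 1 h at 37 °C. Adherent cells stained with crystal violet, read at 540 nm; % inhibition vs untreated. Triplicate, repeated at least three times.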

[20] = system: EPC; test: Antiangiogenic activity in human EPC assessed as inhibition of VEGF-A induced tubule formation at 0.1 to 1 uM measured after 6 hrs by matrigel based phase contrast microscopic analysis; type: functional, cell-based; in short: as §2
[21] = molecular target: T3, Vascular endothelial growth factor receptor 2; test: Inhibition of recombinant human VEGFR2 expressed in Sf9 cells using Ulight-CAGAGAIETDKEYYTVKD as substrate measured after 60 mins by LANCE method
[22] = molecular target: Platelet-derived growth factor receptor beta (Homo sapiens, UniProt P09619); test: Inhibition of recombinant human PDGFRbeta expressed in insect cells using Ulight-Poly GAT[EAY(1:1:1)]n as substrate measured after 30 mins by LANCE method
[23] = molecular target: T1, Integrin alpha-V/beta-3; test: Displacement of biotinylated vitronectin from human integrin alphaVbeta3 measured after 3 hrs by solid-phase receptor binding assay; type: protein-complex assay
In short: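 Recombinant human αvβ3 or α5β1 coated at 0.5 μg/mL overnight at 4 °C in Tris-HCl pH 7.4 buffer with Mn2+, Ca2+, Mg2+, then blocked with 1% BSA. Triplicate wells, nonlinear regression, run in duplicate.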
Target sequence in this assay (P05106 27-788 limits assumed): as the sequence (P05106 27-788 limits assumed) above
Target sequence in this assay (P06756 31-889 limits assumed): as the sequence (P06756 31-889 limits assumed) above
Target sequence in this assay (P06756 891-1048 limits assumed): as the sequence (P06756 891-1048 limits assumed) above

[24] = molecular target: Integrin alpha-V/beta-5 (Homo sapiens, UniProt P06756+P18084); test: Displacement of biotinylated vitronectin from human integrin alphaVbeta5 measured after 3 hrs by solid-phase receptor binding assay; type: protein-complex assay
[25] = molecular target: T2, Integrin alpha-5/beta-1; test: Inhibition of alpha5beta1 (unknown origin); type: protein-complex assay

T3 sequence (P35968 whole entry): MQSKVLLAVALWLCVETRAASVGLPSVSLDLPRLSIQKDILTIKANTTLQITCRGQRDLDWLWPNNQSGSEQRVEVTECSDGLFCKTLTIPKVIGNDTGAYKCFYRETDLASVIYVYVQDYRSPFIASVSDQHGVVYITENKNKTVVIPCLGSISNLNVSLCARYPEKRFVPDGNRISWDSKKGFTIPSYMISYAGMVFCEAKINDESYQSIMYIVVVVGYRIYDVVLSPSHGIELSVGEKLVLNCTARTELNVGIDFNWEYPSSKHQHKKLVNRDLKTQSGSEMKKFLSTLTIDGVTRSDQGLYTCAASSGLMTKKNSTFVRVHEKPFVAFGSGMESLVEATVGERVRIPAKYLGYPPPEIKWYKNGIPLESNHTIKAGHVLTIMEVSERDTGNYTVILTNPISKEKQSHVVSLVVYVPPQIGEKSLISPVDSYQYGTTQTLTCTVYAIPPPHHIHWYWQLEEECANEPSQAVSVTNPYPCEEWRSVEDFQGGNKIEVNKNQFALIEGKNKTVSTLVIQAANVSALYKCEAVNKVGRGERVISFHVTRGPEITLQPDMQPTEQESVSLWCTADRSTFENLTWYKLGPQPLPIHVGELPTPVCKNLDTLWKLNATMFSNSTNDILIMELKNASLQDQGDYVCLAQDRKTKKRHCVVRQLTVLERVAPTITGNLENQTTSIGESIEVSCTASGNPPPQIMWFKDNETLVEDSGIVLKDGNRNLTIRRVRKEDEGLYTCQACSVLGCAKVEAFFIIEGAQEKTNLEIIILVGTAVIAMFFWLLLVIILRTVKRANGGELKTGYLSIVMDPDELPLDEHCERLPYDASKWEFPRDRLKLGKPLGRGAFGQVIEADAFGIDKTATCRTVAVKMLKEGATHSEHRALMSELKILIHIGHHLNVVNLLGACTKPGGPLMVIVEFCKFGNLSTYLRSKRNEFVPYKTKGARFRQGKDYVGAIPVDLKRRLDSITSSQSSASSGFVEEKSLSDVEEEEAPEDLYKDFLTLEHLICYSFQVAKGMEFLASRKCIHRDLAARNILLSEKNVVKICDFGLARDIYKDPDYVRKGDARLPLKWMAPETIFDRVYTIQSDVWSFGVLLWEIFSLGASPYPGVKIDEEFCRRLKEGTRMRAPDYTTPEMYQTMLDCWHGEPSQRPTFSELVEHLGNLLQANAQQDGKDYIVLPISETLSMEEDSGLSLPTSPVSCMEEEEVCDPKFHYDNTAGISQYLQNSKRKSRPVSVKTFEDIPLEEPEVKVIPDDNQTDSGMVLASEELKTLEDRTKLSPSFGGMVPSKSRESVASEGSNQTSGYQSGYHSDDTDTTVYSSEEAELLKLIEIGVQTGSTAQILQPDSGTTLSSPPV
Chain of Platelet-derived growth factor receptor beta (P09619 whole entry): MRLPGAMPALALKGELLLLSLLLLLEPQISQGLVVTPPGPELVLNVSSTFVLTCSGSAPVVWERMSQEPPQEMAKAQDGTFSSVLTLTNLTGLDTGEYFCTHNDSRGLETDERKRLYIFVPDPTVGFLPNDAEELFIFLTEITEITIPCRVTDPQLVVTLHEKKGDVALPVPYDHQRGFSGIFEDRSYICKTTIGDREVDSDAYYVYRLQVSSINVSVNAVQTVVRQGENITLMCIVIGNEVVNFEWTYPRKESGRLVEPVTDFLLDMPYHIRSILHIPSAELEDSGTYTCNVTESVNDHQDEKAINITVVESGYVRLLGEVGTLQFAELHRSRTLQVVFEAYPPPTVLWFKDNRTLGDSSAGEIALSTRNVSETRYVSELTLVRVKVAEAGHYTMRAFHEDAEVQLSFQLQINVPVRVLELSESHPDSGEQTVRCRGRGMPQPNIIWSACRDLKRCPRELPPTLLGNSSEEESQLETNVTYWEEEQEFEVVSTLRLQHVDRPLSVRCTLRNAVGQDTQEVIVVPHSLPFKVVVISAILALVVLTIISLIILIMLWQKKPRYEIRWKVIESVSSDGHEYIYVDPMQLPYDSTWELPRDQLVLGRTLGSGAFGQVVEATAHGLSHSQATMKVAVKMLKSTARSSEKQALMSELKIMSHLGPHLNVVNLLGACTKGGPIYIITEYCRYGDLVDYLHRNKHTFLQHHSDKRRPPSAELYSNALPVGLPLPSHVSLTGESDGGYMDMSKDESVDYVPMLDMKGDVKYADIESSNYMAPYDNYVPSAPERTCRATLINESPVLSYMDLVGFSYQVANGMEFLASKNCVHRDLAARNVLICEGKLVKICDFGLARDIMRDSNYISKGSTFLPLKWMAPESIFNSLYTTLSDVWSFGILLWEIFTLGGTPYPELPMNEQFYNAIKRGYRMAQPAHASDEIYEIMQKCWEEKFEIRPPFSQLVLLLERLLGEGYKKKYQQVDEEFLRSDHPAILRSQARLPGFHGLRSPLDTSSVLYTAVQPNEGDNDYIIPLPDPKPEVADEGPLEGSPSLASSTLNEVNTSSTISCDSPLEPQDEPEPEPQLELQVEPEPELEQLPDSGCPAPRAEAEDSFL

Structure (SMILES): CCN(CC)CCNC(=O)c1c(C)[nH]c(/C=C2\C(=O)Nc3ccc(F)cc32)c1C [SUNITINIB]
- inhibition at 1 µM [1]: 33%
- inhibition at 0.01 µM [2]: 30%
- inhibition [3]: inactive
- Drug uptake [4]: 2.9 nmol/mg
- remaining at 8 h, 1 µM [5]: 102%
- inhibition [6]: Active
- Activity [7]: Non-Toxic
- inhibition [8]: Active
- remaining at 8 h, 1 µM [9]: 97.3%
- logD at 4 h [10]: 2.51
- inhibition [11]: Active
- Drug uptake [12]: 5.72 nmol/mg

Structure (SMILES): CCN(CCNC(=O)c1c(C)[nH]c(/C=C2\C(=O)Nc3ccc(F)cc32)c1C)CCOCCOCCOCc1cn(CCCCN2C[C@@H]3C[C@H]2C(=O)N[C@@H](CCCNC(=N)N)C(=O)NCC(=O)N[C@@H](CC(=O)O)C(=O)N3)nn1
- log(activity) [13]: 0.9
- inhibition at 1 µM [1]: 24%
- Drug uptake [14]: 8 pmol/min
- IC50 [15]: 0.101 µM
- Drug uptake [4]: 0.43 nmol/mg
- remaining at 8 h, 1 µM [5]: 107%
- inhibition [6]: Active
- Activity [7]: Non-Toxic
- remaining at 8 h, 1 µM [9]: 104%
- Drug uptake [16]: Not Active
- logD at 4 h [10]: -2.56
- inhibition [17]: Active
- IC50 [18]: 0.0051 µM
- IC50 [19]: 10 µM
- inhibition [11]: inactive
- Drug uptake [12]: 0.48 nmol/mg

Structure (SMILES): Cc1[nH]c(/C=C2\C(=O)Nc3ccc(F)cc32)c(C)c1C(=O)NCCNC(=O)CCc1cn(CCCCN2C[C@@H]3C[C@H]2C(=O)N[C@@H](CCCNC(=N)N)C(=O)NCC(=O)N[C@@H](CC(=O)O)C(=O)N3)nn1
- log(activity) [13]: 0.64
- inhibition at 1 µM [1]: 46%
- Drug uptake [14]: 4.3 pmol/min
- inhibition at 0.01 µM [2]: 52%
- IC50 [15]: 0.0307 µM
- Drug uptake [4]: 0.22 nmol/mg
- remaining at 8 h, 1 µM [5]: 99%
- inhibition [6]: Active
- Activity [7]: Non-Toxic
- remaining at 8 h, 1 µM [9]: 88.2%
- logD at 4 h [10]: -2.03
- inhibition [17]: Active
- IC50 [18]: 0.00124 µM
- IC50 [19]: 0.5 µM
- inhibition [19]: Dose-dependent effect
- inhibition [20]: Active
- inhibition [11]: inactive
- Drug uptake [12]: 0.26 nmol/mg

Structure (SMILES): CCN(CCNC(=O)c1c(C)[nH]c(/C=C2\C(=O)Nc3ccc(F)cc32)c1C)CCOCCOCCNC(=O)c1cc(OCc2cn(CCCCN3C[C@@H]4C[C@H]3C(=O)N[C@@H](CCCNC(=N)N)C(=O)NCC(=O)N[C@@H](CC(=O)O)C(=O)N4)nn2)cc(OCc2cn(CCCCN3C[C@@H]4C[C@H]3C(=O)N[C@@H](CCCNC(=N)N)C(=O)NCC(=O)N[C@@H](CC(=O)O)C(=O)N4)nn2)c1
- log(activity) [13]: 1.19
- inhibition at 1 µM [1]: 41%
- Drug uptake [14]: 15.7 pmol/min
- inhibition at 0.01 µM [2]: 43%
- IC50 [15]: 0.0958 µM
- Drug uptake [4]: 0.54 nmol/mg
- IC50 [21]: 0.42 µM
- remaining at 8 h, 1 µM [5]: 98.6%
- inhibition [6]: Active
- Activity [7]: Non-Toxic
- IC50 [22]: 0.009 µM
- inhibition [8]: Active
- remaining at 8 h, 1 µM [9]: 109%
- Drug uptake [16]: Not Active
- logD at 4 h [10]: -3.02
- inhibition [17]: Active
- IC50 [18]: 0.0038 µM
- IC50 [19]: 0.5 µM
- inhibition [19]: Dose-dependent effect
- inhibition [20]: Active
- inhibition [11]: Active
- Drug uptake [12]: 0.94 nmol/mg

Structure (SMILES): N=C(N)NCCC[C@@H]1NC(=O)[C@@H]2C[C@@H](CN2CCN)NC(=O)[C@H](CC(=O)O)NC(=O)CNC1=O
- IC50 [23]: 0.0061 µM
- IC50 [24]: 0.315 µM
- IC50 [25]: 0.152 µM
